Converted amounts (≈) assume the structure as drawn. The source made the active and inactive calls. The rule behind the calls is not given here.
Key:
Leishmania amazonensis [1] = experiment: Antileishmanial activity against GFP expressing Leishmania amazonensis WHOM/BR/75/Josefa promastigote forms after 72 hrs by fluorescence assay; assay type: functional, organism-based
In short: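 GFP-transfected L. amazonensis WHOM/BR/75/Josefa promastigotes grown at 26 °C in M199 with penicillin, streptomycin, 10% heat-inactivated fetal calf serum and 2% human urine, kept under geneticin selection. Compounds dissolved in DMSO (final ≤1%), medium with 5% HIFCS, 72 h at 27 °C. Fluorescence read at 435/538 nm; triplicates, percent inhibition versus medium-only control.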

Leishmania amazonensis [2] = experiment: Antileishmanial activity against Leishmania amazonensis WHOM/BR/75/Josefa amastigote forms infected in BALB/c mouse peritoneal macrophages after 48 hrs by optical microscopy; assay type: functional, organism-based
In short: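 BALB/c mouse peritoneal macrophages collected in ice-cold DMEM, plated at 2 × 10⁶/mL, and held 1 h at 37 °C with 4% CO₂. Non-adherent cells were washed off with PBS. Stationary-phase promastigotes were added at a 5:1 parasite:macrophage ratio at 35 °C with 5% CO₂, and free parasites were washed off after 4 h. After 48 h of treatment, slides were stained with a hematological dye and parasites were counted by optical microscopy.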

Peritoneal macrophage [3] = experiment: Cytotoxicity against BALB/c mouse peritoneal macrophages at 1 to 100 umol/L after 48 hrs by optical microscopy; assay type: cell-based
Peritoneal macrophage [4] = experiment: (§1) Cytotoxicity against BALB/c mouse peritoneal macrophages assessed as increase in LDH release; assay type: cell-based; details: peritoneal macrophage
In short: (§2)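 LDH released into the medium from macrophages was read at 340 nm. Cells in 2% Triton X-100 gave maximum release and cells in medium gave minimum release. Release was expressed as percent of the positive control, and the 50% value was obtained by linear regression.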

Leishmania amazonensis [5] = experiment: Antileishmanial activity against Leishmania amazonensis WHOM/BR/75/Josefa amastigote forms infected in BALB/c mouse peritoneal macrophages after 72 hrs by hematological staining-based microscopic analysis; assay type: functional, organism-based
In short: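 Peritoneal macrophages from BALB/c mice collected in ice-cold DMEM, plated at 2 × 10⁶/mL in chamber slides, 1 h at 37 °C and 4% CO₂, non-adherent cells washed off. Infected with stationary-phase promastigotes at 5:1 parasite/macrophage, free parasites washed off after 4 h. Treated, then stained with a hematological dye and amastigotes counted by optical microscopy; triplicate means.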

[6] = Selectivity index, ratio of LD50 for BALB/c mouse peritoneal macrophages to IC50 for antileishmanial activity against Leishmania amazonensis WHOM/BR/75/Josefa amastigote forms; assay type: toxicity; details: for selectivity ratio: BALB/c, peritoneal macrophages, read-out: Selectivity Index
Leishmania amazonensis [7] = experiment: Antileishmanial activity against Leishmania amazonensis MHOM/BR/75/Josefa promastigote forms by trypan blue assay; assay type: functional, organism-based
[8] = as §1; assay type: cell-based, Peritoneal macrophage; details: BALB/c, peritoneal macrophages, read-out: LD50 (the source's name); in short: as §2
Peritoneal macrophage [9] = experiment: Induction of nitric oxide production in BALB/c mouse peritoneal macrophages; assay type: functional, cell-based
[10] = Leishmania amazonensis, WHOM/BR/75/Josefa, 72 h, read-out: IC50

Row | IC50 (Leishmania amazonensis [1]) [µM] | Compound | other results
1 | 156 | C=CCc1ccc(OCc2cn(Cc3cccc(Br)c3)nn2)c(OC)c1 | 
2 | 2010 | C=CCc1ccc(OCc2cn(Cc3ccc(C(F)(F)F)cc3)nn2)c(OC)c1 | 
3 |  | MEGLUMINE ANTIMONATE [listing 1 of 2 here] | Activity (Leishmania amazonensis [2]): Active
4 | 295 | C=CCc1ccc(OCCCc2cn(Cc3ccc(C(F)(F)F)cc3)nn2)c(OC)c1 | 
5 | 287 | C=CCc1ccc(OCCCc2cn(Cc3ccc(Br)cc3)nn2)c(OC)c1 | 
6 | 178 | C=CCc1ccc(OCCCc2cn(Cc3ccc(F)c(F)c3)nn2)c(OC)c1 | 
7 | 160 | C=CCc1ccc(OCc2cn(Cc3ccccc3Br)nn2)c(OC)c1 | 
8 |  | MEGLUMINE ANTIMONATE [listing 2 of 2 here] | Activity (Peritoneal macrophage [3]): Non-Toxic; LD50 (Peritoneal macrophage [4]): 75.5 µg/mL; IC50 (Leishmania amazonensis [5]): 45.5 µg/mL; Selectivity Index [6]: 1.6
9 | 969 | C=CCc1ccc(OCc2cn(Cc3ccc(F)c(F)c3)nn2)c(OC)c1 | 
10 | 2010 | C=CCc1ccc(OCc2cn(Cc3ccc(I)cc3)nn2)c(OC)c1 | 
11 | 425 | C=CCc1ccc(OCc2cn(Cc3ccc(OC)cc3)nn2)c(OC)c1 | 
12 | 59.4 | C=CCc1ccc(OCc2cn(Cc3ccc(F)cc3)nn2)c(OC)c1 | 
13 | 130 | C=CCc1ccc(OCc2cn(Cc3ccc([N+](=O)[O-])cc3)nn2)c(OC)c1 | 
14 | 146 | C=CCc1ccc(OCCCc2cn(Cc3ccc(OC(F)(F)F)cc3)nn2)c(OC)c1 | 
15 | 913 | C=CCc1ccc(OCCCc2cn(Cc3ccccc3Br)nn2)c(OC)c1 | 
16 |  | C=CCc1ccc(O)c(OC)c1 [EUGENOL] | IC50 (Leishmania amazonensis [7]): 80 µg/mL (≈ 487 µM)
17 | 32.2 | C=CCc1ccc(OCCCc2cn(Cc3ccc(F)cc3)nn2)c(OC)c1 | 
18 | 37.9 | C=CCc1ccc(OCCCc2cn(Cc3ccccc3)nn2)c(OC)c1 | 
19 | 993 | C=CCc1ccc(OCc2cn(Cc3ccc(Br)cc3)nn2)c(OC)c1 | 
20 | 49.2 | C=CCc1ccc(OCc2cn(Cc3cc(Cl)ccc3Cl)nn2)c(OC)c1 | 
21 | 980 | C=CCc1ccc(OCCCc2cn(Cc3cccc(Br)c3)nn2)c(OC)c1 | 
22 | 817 | C=CCc1ccc(OCCCc2cn(Cc3ccc(Cl)cc3)nn2)c(OC)c1 | 
23 | 30.2 | C=CCc1ccc(OCc2cn(Cc3ccccc3)nn2)c(OC)c1 | 
24 | 322 | C=CCc1ccc(OCc2cn(Cc3ccc(OC(F)(F)F)cc3)nn2)c(OC)c1 | 
25 | 1780 | C=CCc1ccc(OCc2cn(Cc3ccc(Cl)cc3)nn2)c(OC)c1 | 
26 | 106 | C=CCc1ccc(OCc2cn(Cc3ccc(C)cc3)nn2)c(OC)c1 | 
27 | 279 | C=CCc1ccc(OCCCc2cn(Cc3ccc(I)cc3)nn2)c(OC)c1 | 
28 | 173 | C=CCc1ccc(OCCCc2cn(Cc3ccc([N+](=O)[O-])cc3)nn2)c(OC)c1 | 
29 | 120 | C=CCc1ccc(OCCCc2cn(Cc3ccc(OC)cc3)nn2)c(OC)c1 | 

Row | Compound | IC50 (Leishmania amazonensis [1]) [µM] | other results
30 | N=C(N)c1ccc(OCCCCCOc2ccc(C(=N)N)cc2)cc1 [PENTAMIDINE] | 4.2 | CC50 [8]: 8.5 µM; IC50 (Leishmania amazonensis [5]; [10]): 1.8 µM; selectivity ratio [6]: 4.7
31 | C[C@@H]1[C@H](O)[C@@H](C)/C=C/C=C/C=C/C=C/C=C/C=C/C=C/[C@H](O[C@@H]2O[C@H](C)[C@@H](O)[C@H](N)[C@@H]2O)C[C@@H]2O[C@](O)(C[C@@H](O)C[C@@H](O)[C@H](O)CC[C@@H](O)C[C@@H](O)CC(=O)O[C@H]1C)C[C@H](O)[C@H]2C(=O)O [AMPHOTERICIN B] | 0.4 | 
32 | C=CCc1ccc(OCCCc2cn(Cc3ccc(C)cc3)nn2)c(OC)c1 | 7.4 | Activity (Peritoneal macrophage [9]): inactive; Activity (Peritoneal macrophage [3]): Non-Toxic; CC50 [8]: 212 µM; IC50 (Leishmania amazonensis [5]; [10]): 1.6 µM; Activity (Leishmania amazonensis [2]): Active; selectivity ratio [6]: 132

From ChEMBL document CHEMBL4145511, “Synthesis and leishmanicidal activity of eugenol derivatives bearing 1,2,3-triazole functionalities” (Eur J Med Chem, 2018)
